Converted amounts (≈) assume the structure as drawn. The source made the active and inactive calls. No cut-off for these calls is given here.
What was measured:
Escherichia coli [1] = assay: Antimicrobial activity against wild-type Escherichia coli after 18 hrs by broth dilution method; format: functional
How it was run: (§1)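 Strains grown overnight in LB, then subcultured the next day in fresh LB. Compounds serially diluted in LB in 96-well plates with cell suspension. Growth read as optical density. Highest concentration tested […], as printed. Broth dilution run in triplicate. MIC50 taken from the OD readings.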

Staphylococcus aureus = assay: Antimicrobial activity against Staphylococcus aureus ATCC 6538 after 18 hrs by broth dilution method; format: functional; details: ATCC 6538, 18 h; how it was run: as §1
Micrococcus luteus = assay: Antimicrobial activity against Sarcina lutea ATCC 9341 after 18 hrs by broth dilution method; format: functional; details: ATCC 9341, 18 h; how it was run: as §1
Candida albicans = assay: Antimicrobial activity against Candida albicans CO11 after 18 hrs by broth dilution method; format: functional; details: CO11, 18 h; how it was run: as §1
Escherichia coli [2] = assay: Inhibition of aminoacyl tRNA synthetase in wild-type Escherichia coli S30 cell extract asessed as inhibition of [14C]-radiolabeled aminoacid incorporation at 50 uM after 5 mins by liquid scintillation counting analysis
How it was run: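 Inhibitor incubated with 3 L E. coli wt S30 extract, as printed. Aminoacylation mix: Tris.HCl 30 mM pH 8.0, DTT 1 mM, bulk E. coli tRNA 5 g/l, ATP 3 mM, KCl 30 mM, MgCl2 8 mM, 14C-labelled amino acid 40 M (200 mCi/mmol), units as printed. Samples spotted on papers, washed with cold 10% TCA then acetone, dried. Radioactivity read by scintillation counting.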

Nc1ncnc2c1ncn2[C@@H]1O[C@H](CS(=O)(=O)NC(=O)[C@@H](N)CC(=O)O)[C@@H](O)[C@H]1O
MIC50 (Escherichia coli [1]): 50 µM (≈ 22.3 µg/mL)
MIC50 (Staphylococcus aureus): > 100 µM
MIC50 (Micrococcus luteus): > 100 µM
MIC50 (Candida albicans): > 100 µM
inhibition (Escherichia coli [2]): Active

Nc1ncnc2c1ncn2[C@@H]1O[C@H](CS(=O)(=O)NC(=O)[C@@H](N)Cc2ccc(O)cc2)[C@@H](O)[C@H]1O
MIC50 (Escherichia coli [1]): > 100 µM
MIC50 (Staphylococcus aureus): > 100 µM
MIC50 (Micrococcus luteus): > 100 µM
MIC50 (Candida albicans): > 100 µM

CC[C@H](C)[C@H](N)C(=O)NS(=O)(=O)C[C@H]1O[C@@H](n2cnc3c(N)ncnc32)[C@H](O)[C@@H]1O
MIC50 (Escherichia coli [1]): > 100 µM
MIC50 (Staphylococcus aureus): > 100 µM
MIC50 (Micrococcus luteus): > 100 µM
MIC50 (Candida albicans): > 100 µM

CC(C)C[C@H](N)C(=O)NS(=O)(=O)C[C@H]1O[C@@H](n2cnc3c(N)ncnc32)[C@H](O)[C@@H]1O
MIC50 (Escherichia coli [1]): > 100 µM
MIC50 (Staphylococcus aureus): > 100 µM
MIC50 (Micrococcus luteus): > 100 µM
MIC50 (Candida albicans): > 100 µM

NCC(=O)NS(=O)(=O)C[C@H]1O[C@@H](n2cnc3c(N)ncnc32)[C@H](O)[C@@H]1O
MIC50 (Escherichia coli [1]): > 100 µM
MIC50 (Staphylococcus aureus): > 100 µM
MIC50 (Micrococcus luteus): > 100 µM
MIC50 (Candida albicans): > 100 µM

Nc1ncnc2c1ncn2[C@@H]1O[C@H](CS(=O)(=O)NC(=O)[C@@H](N)CO)[C@@H](O)[C@H]1O
MIC50 (Escherichia coli [1]): > 100 µM
MIC50 (Staphylococcus aureus): > 100 µM
MIC50 (Micrococcus luteus): > 100 µM
MIC50 (Candida albicans): > 100 µM

Source: ChEMBL document CHEMBL3407473, “5'-(N-aminoacyl)-sulfonamido-5'-deoxyadenosine: attempts for a stable alternative for aminoacyl-sulfamoyl adenosines as aaRS inhibitors” (2015)
